According to ChEMBL document CHEMBL1125790, “Spiro[fluoreneisothiazolidin]one dioxides: new aldose reductase and L-hexonate dehydrogenase inhibitors” (J Med Chem, 1991):

Key:
[1] = target: Aldo-keto reductase family 1 member B1 (Rattus norvegicus, UniProt P07943); assay: In vitro inhibition of Aldose reductase (AR) from rat lens (RL)
Outline: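 Unfractionated rat lens supernatant (50–100 μg protein) run in the reverse direction: 50 mmol/L potassium phosphate pH 7.5, 12 mmol/L benzyl alcohol, 12 μmol/L oxidized 3-acetylpyridine adenine dinucleotide phosphate, room temperature. Reduced analogue formation followed fluorometrically at 365/480 nm. Same enzyme activity used for all inhibitors. IC50 from linear regression over the linear part of the dose–response curve.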

[2] = target: Aldo-keto reductase family 1 member B1 (Rattus norvegicus) (UniProt P07943); assay: Selectivity as ratio of IC50 for rat lens and kidney […]
[3] = target: Aldo-keto reductase family 1 member A1 (Rattus norvegicus, UniProt P51635); assay: In vitro inhibitory activity against L-Hexonate Dehydrogenase (L-HDH) from rat kidney (RK)
Sequence of Aldo-keto reductase family 1 member A1 (P51635 whole entry, looked up): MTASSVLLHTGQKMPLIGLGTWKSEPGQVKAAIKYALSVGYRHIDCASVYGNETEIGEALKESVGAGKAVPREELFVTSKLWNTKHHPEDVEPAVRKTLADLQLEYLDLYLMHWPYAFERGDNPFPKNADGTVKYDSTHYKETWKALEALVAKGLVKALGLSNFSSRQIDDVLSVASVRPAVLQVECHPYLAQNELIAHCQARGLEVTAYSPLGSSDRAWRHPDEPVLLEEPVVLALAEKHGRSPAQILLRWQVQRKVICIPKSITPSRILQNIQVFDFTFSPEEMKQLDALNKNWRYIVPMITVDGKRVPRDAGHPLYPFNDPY

With `O=C1NS(=O)(=O)CC12c1ccccc1-c1ccccc12` as the molecule, how does the IC50 [1] read?
The IC50 was greater than 10000 µM.

What about the Selectivity quotient [2] of the same molecule?
The Selectivity quotient was greater than 2000.

What about the IC50 [3] of the same molecule?
The IC50 was 4.5 µM.

For `O=C1CC2(c3ccccc3-c3ccc(F)cc32)S(=O)(=O)N1` (centres undefined), which IC50 [1] is on record?
Its IC50 is 0.169 µM.

What about the Selectivity quotient [2] of the same molecule?
The Selectivity quotient was 1.12.

And the IC50 [3]?
Its IC50 is 0.151 µM.

How did the IC50 [1] turn out when `O=C1CC2(c3ccccc3-c3ccccc32)S(=O)(=O)N1` was run?
Its IC50 is 1.9 µM.

And the Selectivity quotient [2]?
Its Selectivity quotient is 1.09.

What about the IC50 [3] of the same molecule?
Its IC50 is 1.75 µM.

With `O=C1CC2(c3ccccc3-c3ccc(Cl)cc32)S(=O)(=O)N1` (centres undefined) as the molecule, how does the IC50 [1] read?
Its IC50 is 0.233 µM.

What about the Selectivity quotient [2] of the same molecule?
The Selectivity quotient was 2.22.

What about the IC50 [3] of the same molecule?
The IC50 was 0.105 µM.

For `O=C1NS(=O)(=O)CC12c1ccccc1-c1ccc(F)cc12` (centres undefined), which IC50 [1] is on record?
Its IC50 is greater than 10000 µM.

What about the Selectivity quotient [2] of the same molecule?
Its Selectivity quotient is greater than 5000.

What about the IC50 [3] of the same molecule?
The IC50 was 2.1 µM.

Which results are given for `O=C1CC2(C(=O)N1)c1cc(F)ccc1-c1ccc(F)cc12`?
IC50 [1]: 0.005 µM; Selectivity quotient [2]: 0.56; IC50 [3]: 0.009 µM

Which results are given for `O=C(O)Cc1nn(Cc2ccc(Br)cc2F)c(=O)c2ccccc12` [PONALRESTAT]?
IC50 [1]: 0.02 µM; Selectivity quotient [2]: 0.008; IC50 [3]: 2.4 µM

With `COc1ccc2c(C(=S)N(C)CC(=O)O)cccc2c1C(F)(F)F` [TOLRESTAT] as the molecule, how does the IC50 [1] read?
Its IC50 is 0.002 µM.

How did the IC50 [1] turn out when `O=C1NS(=O)(=O)CC12c1cc(F)ccc1-c1ccc(F)cc12` was run?
The IC50 was 6150 µM.

What about the Selectivity quotient [2] of the same molecule?
The Selectivity quotient was 1640.

And the IC50 [3]?
Its IC50 is 3.75 µM.

`O=C1NC(=O)C2(N1)c1cc(F)ccc1-c1ccc(F)cc12` was tested. Which IC50 [1] did it give?
Its IC50 is 0.009 µM.

What about the Selectivity quotient [2] of the same molecule?
Its Selectivity quotient is 1.8.

What about the IC50 [3] of the same molecule?
The IC50 was 0.005 µM.

Which IC50 [1] does the source give for `O=C1CC2(c3cc(F)ccc3-c3ccc(F)cc32)S(=O)(=O)N1` here?
Its IC50 is 0.018 µM.

And the Selectivity quotient [2]?
The Selectivity quotient was 0.68.

What about the IC50 [3] of the same molecule?
The IC50 was 0.027 µM.

What does the source list for `O=C1NS(=O)(=O)CC12c1ccccc1-c1ccc(Cl)cc12` (centres undefined)?
IC50 [1]: 2370 µM; Selectivity quotient [2]: 675; IC50 [3]: 3.51 µM
